Assay outcomes: PubChem, Johns Hopkins Ion Channel Center
This is a sample that favours compounds with a hit; in the whole collection about 2.3% have one here.
TRPC4 act: activators of mouse TRPC4 channel | Q9QUQ5 | HEK293 TRPC4beta/mu-opioid, Fluo4 calcium fluorescence; stronger effect = higher value | B-score at 10 µM | 0.49% of 310,000 active;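 active means B-score above 5 SD of library B-scores, and initial fluorescence ratio not above library mean plus 5 SD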;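 further: positive B-score marks a calcium rise read as TRPC4 activation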
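Incubation: 45 min room-temperature Fluo4 loading, 110 s read / System: HEK293 cells stably co-expressing mouse TRPC4beta and mu-opioid receptor / Signal: Fluo4 fluorescence, kinetic / Control set: buffer (low) and maximal DAMGO (high) / Measure: integrated baseline-normalised fluorescence ratio, converted to per-well B score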
TRPC6 act: activators of mouse TRPC6 channel. Q61143. HEK293-TRPC6 membrane potential dye fluorescence; stronger effect = higher value. B-score at 10 µM. 0.13% of 310,000 active. AID 2550;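 active means B-score of the integrated fluorescence ratio above library mean plus 3 SD, and starting fluorescence ratio within library mean plus 5 SD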;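 further: higher score means more depolarization so channel activation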
Target sequence (Q61143 whole entry, looked up): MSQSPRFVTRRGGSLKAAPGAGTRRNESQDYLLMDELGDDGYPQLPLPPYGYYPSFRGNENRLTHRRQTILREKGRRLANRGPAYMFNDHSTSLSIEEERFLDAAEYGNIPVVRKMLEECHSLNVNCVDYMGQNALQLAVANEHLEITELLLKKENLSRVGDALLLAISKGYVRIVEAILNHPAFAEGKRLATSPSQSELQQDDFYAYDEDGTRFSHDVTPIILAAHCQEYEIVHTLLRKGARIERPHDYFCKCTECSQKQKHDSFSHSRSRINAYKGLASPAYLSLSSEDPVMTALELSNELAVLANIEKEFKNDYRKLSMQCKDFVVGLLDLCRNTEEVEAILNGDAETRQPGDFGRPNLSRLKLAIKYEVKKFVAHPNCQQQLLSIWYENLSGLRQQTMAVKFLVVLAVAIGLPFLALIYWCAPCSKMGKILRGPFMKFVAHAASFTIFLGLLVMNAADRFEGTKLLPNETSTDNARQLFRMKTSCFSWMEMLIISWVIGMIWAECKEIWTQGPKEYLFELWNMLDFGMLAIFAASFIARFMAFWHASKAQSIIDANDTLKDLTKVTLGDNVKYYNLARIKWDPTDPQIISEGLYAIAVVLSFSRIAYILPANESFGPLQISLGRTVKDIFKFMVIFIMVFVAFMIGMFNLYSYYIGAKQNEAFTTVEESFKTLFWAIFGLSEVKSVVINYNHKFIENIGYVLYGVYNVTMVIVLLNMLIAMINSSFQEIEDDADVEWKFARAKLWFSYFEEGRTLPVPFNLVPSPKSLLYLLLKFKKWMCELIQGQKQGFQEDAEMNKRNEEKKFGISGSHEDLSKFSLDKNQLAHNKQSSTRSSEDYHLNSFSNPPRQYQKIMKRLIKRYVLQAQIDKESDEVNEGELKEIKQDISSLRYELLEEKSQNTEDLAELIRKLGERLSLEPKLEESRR
TRPC6 inh: blocks the mouse TRPC6 cation channel | Q61143 | B-score at 10 µM | HEK293-TRPC6, membrane potential dye, ACh-evoked depolarization; stronger effect = lower value | 1.1% of 310,000 active;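 active means B-score under library mean minus 3 SD, initial fluorescence not abnormally high, positive integrated signal ratio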;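 further: B-score derived from integrated fluorescence ratio over the kinetic read; more negative B-score means stronger inhibition of depolarization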
TRPC4 inh: inhibitors of mouse TRPC4 channel. Q9QUQ5. B-score at 10 µM. HEK293 TRPC4beta/mu-opioid, DAMGO-evoked Fluo4 calcium flux; stronger effect = lower value. 0.39% of 300,000 active;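 active means B-score over 3 SD under the library average, no early fluorescence shift, positive overall ratio signal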
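Material: HEK293 cells with stable TRPC4beta plus mu-opioid receptor expression; probe or stimulus: DAMGO in two steps, submaximal then maximal; technique: Fluo4 calcium fluorescence by kinetic imaging, 5 s 1 Hz baseline; measure: integrated fluorescence ratio relative to baseline, converted to per-well B score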
TRPC4 potent: TRPC4 (mouse) allosteric potentiation; HEK293 TRPC4beta/mu-opioid, DAMGO EC20, Fluo-4 Ca2+ flux; stronger effect = higher value; B-score at 10 µM; 0.42% of 310,000 active; AID 2227;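 active means B-score of calcium response area above 5 SD of library B-scores, with initial fluorescence ratio within 5 SD of library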;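 further: B-score of integrated fluorescence ratio over time as area under calcium response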
* hit, by the source's call; i = inactive; . = no result shown.

SMILES	TRPC4 act	TRPC6 act	TRPC6 inh	TRPC4 inh	TRPC4 potent
Cc1nc2ccccc2c(=O)n1-c1ccc(Cl)cc1[N+](=O)[O-]	i	i	i	.	i
COc1ccc(CCNCc2ccc(SC)cc2)cc1	101*	i	i	i	i
C=CCn1c(O)c(N=Nc2c(C)n(C)n(-c3ccccc3)c2=O)c(=O)[nH]c1=S	45*	i	i	i	i
CC(Cc1ccccc1)NC(=O)Cc1ccc(N(C)C)cc1 (stereo not given)	i	i	i	i	i
CCC(=O)OC1(Cc2ccc(CC)cc2)CC(C)N(C)CC1C (stereo not given)	48*	i	i	-8*	i
CN1CCN(c2ccc([N+](=O)[O-])c3cccnc23)CC1	64*	i	i	i	18*
COc1nc2ccccc2c(=O)n1-c1ccc(C)cc1	i	i	i	i	i
O=C1C2CCCC1C(N1CCCCC1)CC2 (stereo not given)	i	i	i	i	i
O=C(NC(=S)N1C[C@H]2C[C@H](C1)c1cccc(=O)n1C2)c1ccc(Cl)cc1Cl	i	i	i	i	i
COc1cc2c(cc1O)CC1c3c(cc(O)c(OC)c3-2)CCN1C (stereo not given)	i	i	i	i	i
O=C(O)CC[N+](=O)[O-]	i	i	i	i	i
CCCCn1c(C)c(C(=O)O)c2cc(OC)c3ccccc3c21	i	i	i	i	i
OC(c1ccccc1)(c1ccc(Cl)cc1)C1CN2CCC1CC2 (stereo not given)	i	i	i	i	i
O=C(O)[C@H]1C[C@@H]1[C@H](NP(=O)(c1ccccc1)c1ccccc1)c1ccccc1	i	i	i	i	i
CCCOP(=O)(OCCC)C(NC(=O)c1cc(OC)c(OC)c(OC)c1)c1ccccc1 (stereo not given)	i	i	i	i	i
CCN(CC)CC(=O)Nc1ccc(Cl)cc1C(=O)c1ccccc1	i	i	i	-6*	i
CCOC(=O)c1cc(C)n(CCc2cnc[nH]2)c1C	138*	i	i	i	i
c1ccc2nc(OCCN3CC3)ccc2c1	i	i	i	i	18*
COc1ccc(CCN)cc1O	43*	i	i	i	i
COc1ccc(C(=O)C2CCCN(Cc3cnc(C)s3)C2)cc1OC (stereo not given)	i	i	i	i	i
CCC(=O)OC1(c2cccc(C)c2)CC(C)N(C)CC1C (stereo not given)	68*	i	i	i	i
CN=C(SCC(=O)c1cccc(Cl)c1)c1c(O)n(C)c(=O)n(C)c1=O	i	i	i	i	i
Cc1ccc(-n2c(C)nc3cc(Cl)ccc3c2=O)nc1	i	i	i	i	i
COc1nc2ccccc2c(=O)n1-c1ccc(Cl)cc1	i	i	i	i	11*
CCOC(=O)C(O)(c1ccc(NC(=S)NC(=O)c2ccc(Cl)cc2Cl)cc1)C(F)(F)F (stereo not given)	i	i	i	i	13*
SMILES	TRPC4 act	TRPC6 act	TRPC6 inh	TRPC4 inh	TRPC4 potent
Clc1ccc(C(c2ccccc2)c2ncc[nH]2)cc1 (stereo not given)	i	i	i	i	i
COc1cccc(CNCCc2ccc(F)cc2)c1	i	i	i	i	i
CC1CN(c2ccc([N+](=O)[O-])cc2Cl)CCN1 (stereo not given)	63*	i	i	i	66*
Cc1ccc2c(c1)C(c1ccccc1)=NCC(=O)N2C	i	i	i	i	i
Cc1ccc(-n2c(O)c(C=Nc3ccc(Br)cn3)c(=O)[nH]c2=O)cc1	i	i	i	i	i
CCC(=O)C(CCN1CCOCC1)(c1ccccc1)c1ccccc1	62*	i	i	i	i
Cc1ccc(-c2cc(-c3ccccc3)cc(-c3ccccc3)[n+]2-c2ccc(C(=O)O)cc2)cc1	i	i	i	i	i
CCOc1cc(CNCCc2c[nH]c3ccccc23)cc(Cl)c1OCC	46*	i	i	i	i
CCOC(=O)C(O)(c1ccc(NC(=S)NC(=O)c2ccc(Cl)cc2Cl)c(C)c1)C(F)(F)F (stereo not given)	i	i	i	i	16*
CCOc1ccc(C(C)=O)cc1Cn1ccsc1=N	i	i	i	-5*	i
Cc1ccc(-c2nc3ccccc3c(=O)n2-c2cc(C)ccn2)cc1	i	i	i	i	i
CN(C)C(CNC(=O)Cc1ccc(Br)cc1)c1ccccc1 (stereo not given)	175*	i	i	i	i
CCCCC/C(=N/O)c1c(C)[nH]c2ccccc12	i	i	i	i	i
O=P(Nc1ccccc1Cl)(c1ccccc1)c1nc2c(s1)CCCC2 (stereo not given)	i	i	i	i	14*
COc1ccccc1C1CC2CCC(C1OC(C)=O)N2Cc1ccccc1 (stereo not given)	i	i	i	i	i
CN1CCN(c2ccc([N+](=O)[O-])cc2Cl)CC1	i	i	i	i	27*
O=C(c1ccc(F)c([N+](=O)[O-])c1)N1CC2CC(C1)c1cccc(=O)n1C2 (stereo not given)	i	i	i	i	i
COc1cc(/C=C/[N+](=O)[O-])ccc1O	i	i	i	i	i
CNC(C)Cc1ccccc1Sc1ccc(O)cc1 (stereo not given)	i	i	i	-6*	i
COc1ccc(CN2CCCC(C(=O)c3sccc3C)C2)cc1O (stereo not given)	i	i	i	-7*	i
CCn1cc(CN2CCCC(C(=O)c3cccc(OC)c3)C2)c(C)n1 (stereo not given)	53*	i	i	i	i
COc1cc(CN2CCCC(C(=O)c3sccc3C)C2)cc(OC)c1O (stereo not given)	i	i	i	i	i
O=C(c1cccc(C(F)(F)F)c1)C1CCCN(Cc2ccccc2O)C1 (stereo not given)	i	i	i	-9*	i
Cc1nn(C)cc1/C=C1/CC2C3CC=C4CC(O)CCC4(C)C3CCC2(C)C1=O (stereo not given)	i	i	i	i	10*
CC(=O)Nc1nnc(CCN(CCc2nnc(NC(C)=O)s2)[N+](=O)[O-])s1	i	i	i	i	i
c1ccc(C(OCCN2CCNCC2)c2ccccc2)cc1	i	i	i	i	i
CCCC[N+]1(C)[C@@H]2CC(OC(=O)[C@H](CO)c3ccccc3)C[C@H]1[C@@H]1O[C@@H]12 (stereo not given in full)	i	i	i	i	i
